{"source": "ChEMBL document CHEMBL4229344", "about": "(Eur J Med Chem, 2018)", "key": {"[1]": {"target": "Cyclin-dependent kinase 13 (Homo sapiens) (UniProt Q14004)", "assay": "Binding affinity to wild-type human partial length CDC2L5 (H675 to S1054 residues) expressed in mammalian expression system assessed as residual binding level at 1 uM by Kinomescan method relative to control"}, "[2]": {"system": "Mast/stem cell growth factor receptor Kit (Homo sapiens), P10721 [V559D,T670I]", "sequence (P10721 whole entry V559D/T670I, the tested form may be a part)": "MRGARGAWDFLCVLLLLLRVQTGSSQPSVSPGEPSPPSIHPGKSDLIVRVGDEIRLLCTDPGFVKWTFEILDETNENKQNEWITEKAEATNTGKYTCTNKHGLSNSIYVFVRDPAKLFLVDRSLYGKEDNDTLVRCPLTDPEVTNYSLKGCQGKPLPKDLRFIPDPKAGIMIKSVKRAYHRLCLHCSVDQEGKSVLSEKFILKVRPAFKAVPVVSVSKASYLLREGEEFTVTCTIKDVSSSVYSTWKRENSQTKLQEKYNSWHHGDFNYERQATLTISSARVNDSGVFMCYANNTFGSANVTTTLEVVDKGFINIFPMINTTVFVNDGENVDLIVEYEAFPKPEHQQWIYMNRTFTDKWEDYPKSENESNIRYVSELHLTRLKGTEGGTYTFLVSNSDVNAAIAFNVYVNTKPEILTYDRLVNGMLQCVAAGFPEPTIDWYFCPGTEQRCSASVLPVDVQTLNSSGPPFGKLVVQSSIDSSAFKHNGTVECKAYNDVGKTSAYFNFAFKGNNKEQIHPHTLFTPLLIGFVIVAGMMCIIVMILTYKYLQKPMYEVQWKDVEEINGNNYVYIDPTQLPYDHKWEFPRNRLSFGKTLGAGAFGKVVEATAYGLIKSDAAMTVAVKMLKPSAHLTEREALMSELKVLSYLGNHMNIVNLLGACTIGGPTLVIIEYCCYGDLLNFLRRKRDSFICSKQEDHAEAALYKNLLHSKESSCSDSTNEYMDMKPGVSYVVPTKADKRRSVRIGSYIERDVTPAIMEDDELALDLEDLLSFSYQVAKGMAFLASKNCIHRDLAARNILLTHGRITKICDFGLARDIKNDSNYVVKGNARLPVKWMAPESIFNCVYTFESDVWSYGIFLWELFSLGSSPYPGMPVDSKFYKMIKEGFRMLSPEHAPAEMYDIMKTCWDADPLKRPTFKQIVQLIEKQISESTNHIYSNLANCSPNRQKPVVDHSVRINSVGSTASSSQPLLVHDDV", "assay": "Binding affinity to human partial length KIT V559D/T670I double mutant (Y545 to D952 residues) expressed in bacterial expression system assessed as residual binding level at 1 uM by Kinomescan method relative to control", "outline": "(§1)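 Kinome-wide single-concentration binding screen (KINOMEscan) at 1 μM against a panel of 468 purified kinases and mutants. Read-out is relative binding of each kinase compared with control. Selectivity across the panel was summarised as an S(10) score.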"}, "[3]": {"target": "Mitogen-activated protein kinase kinase kinase 11 (Homo sapiens) (UniProt Q16584)", "assay": "Binding affinity to wild-type human partial length MLK3 (I77 to W399 residues) expressed in bacterial expression system assessed as residual binding level at 1 uM by Kinomescan method relative to control"}, "[4]": {"target": "Phosphatidylinositol 4-phosphate 5-kinase type-1 gamma (Homo sapiens) (UniProt O60331)", "sequence (O60331 whole entry, the tested form may be a part)": "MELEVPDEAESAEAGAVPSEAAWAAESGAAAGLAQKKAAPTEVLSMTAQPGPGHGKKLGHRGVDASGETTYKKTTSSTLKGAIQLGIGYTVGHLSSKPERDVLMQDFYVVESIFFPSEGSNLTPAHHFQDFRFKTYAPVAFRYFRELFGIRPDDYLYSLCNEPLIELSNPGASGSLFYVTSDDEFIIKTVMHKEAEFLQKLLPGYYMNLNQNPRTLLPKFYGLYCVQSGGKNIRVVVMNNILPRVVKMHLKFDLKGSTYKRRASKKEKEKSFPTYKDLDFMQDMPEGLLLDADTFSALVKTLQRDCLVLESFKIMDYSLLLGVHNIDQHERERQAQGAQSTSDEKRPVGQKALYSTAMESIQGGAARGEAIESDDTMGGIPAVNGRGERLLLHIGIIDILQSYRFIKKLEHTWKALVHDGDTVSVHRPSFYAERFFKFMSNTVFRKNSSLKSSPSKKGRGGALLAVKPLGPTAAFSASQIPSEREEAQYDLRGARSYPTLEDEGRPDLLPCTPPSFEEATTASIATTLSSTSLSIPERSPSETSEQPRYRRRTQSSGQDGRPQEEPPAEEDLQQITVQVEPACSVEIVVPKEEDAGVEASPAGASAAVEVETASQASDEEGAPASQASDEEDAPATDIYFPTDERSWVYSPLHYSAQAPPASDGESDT", "assay": "Binding affinity to wild-type human partial length PIP5K1C (M1 to T668 residues) expressed in mammalian expression system assessed as residual binding level at 1 uM by Kinomescan method relative to control", "outline": "(§2)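 KINOMEscan competition binding against a panel of 468 purified kinases/mutants, compound tested at 1 μM; readout is relative binding activity versus control.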"}, "[5]": {"target": "Tyrosine-protein kinase JAK1 (Homo sapiens) (UniProt P23458)", "assay": "Binding affinity to wild-type human partial length JAK1 JH1 catalytic domain (V856 to K1154 residues) expressed in bacterial expression system assessed as residual binding level at 1 uM by Kinomescan method relative to control"}, "[6]": {"target": "Serine/threonine-protein kinase Nek9 (Homo sapiens) (UniProt Q8TD19)", "sequence (Q8TD19 whole entry, the tested form may be a part)": "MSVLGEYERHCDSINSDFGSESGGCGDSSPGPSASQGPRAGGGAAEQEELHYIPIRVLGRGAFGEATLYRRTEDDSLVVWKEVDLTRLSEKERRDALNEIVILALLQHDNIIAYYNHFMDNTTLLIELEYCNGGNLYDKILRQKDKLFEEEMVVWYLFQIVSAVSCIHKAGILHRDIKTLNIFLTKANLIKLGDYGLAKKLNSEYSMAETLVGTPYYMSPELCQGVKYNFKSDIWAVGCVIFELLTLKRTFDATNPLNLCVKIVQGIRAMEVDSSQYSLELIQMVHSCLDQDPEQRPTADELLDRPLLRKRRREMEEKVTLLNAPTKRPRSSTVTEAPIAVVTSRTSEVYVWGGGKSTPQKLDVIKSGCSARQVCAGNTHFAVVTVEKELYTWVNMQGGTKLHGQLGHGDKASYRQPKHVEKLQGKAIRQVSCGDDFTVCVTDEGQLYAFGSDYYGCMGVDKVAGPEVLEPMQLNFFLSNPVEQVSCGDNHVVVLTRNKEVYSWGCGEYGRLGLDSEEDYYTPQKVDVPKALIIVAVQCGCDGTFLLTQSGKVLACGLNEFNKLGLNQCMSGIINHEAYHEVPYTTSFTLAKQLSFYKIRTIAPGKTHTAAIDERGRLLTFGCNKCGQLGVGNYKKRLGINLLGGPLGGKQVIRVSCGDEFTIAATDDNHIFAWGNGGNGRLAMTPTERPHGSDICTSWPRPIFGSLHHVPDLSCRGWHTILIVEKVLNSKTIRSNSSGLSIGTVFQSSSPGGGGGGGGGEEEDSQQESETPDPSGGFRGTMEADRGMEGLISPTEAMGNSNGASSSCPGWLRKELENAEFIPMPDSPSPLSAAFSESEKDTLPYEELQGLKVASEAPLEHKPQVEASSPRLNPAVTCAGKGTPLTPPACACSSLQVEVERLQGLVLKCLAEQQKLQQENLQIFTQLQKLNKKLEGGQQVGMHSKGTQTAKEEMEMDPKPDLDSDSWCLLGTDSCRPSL", "assay": "Binding affinity to wild-type human partial length NEK9 (P32 to R328 residues) expressed in bacterial expression system assessed as residual binding level at 1 uM by Kinomescan method relative to control", "outline": "as §2"}, "[7]": {"system": "EOL1", "assay": "Induction of apoptosis in human EOL-1 cells assessed as cleaved caspase3 expression level at 3 to 100 nM after 24 hrs by Western blot analysis", "assay_type": "functional, cell-based", "outline": "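Cells exposed to compound or DMSO for the stated periods, then lysed and immunoblotted for PARP and caspase-3 cleavage, with β-actin as loading control. NCI-H1703 stimulation used PDGF AA at 100 ng/mL.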"}, "[8]": {"assay": "Apparent clearance in Sprague-Dawley rat at 10 mg/kg, po", "assay_type": "ADME, organism-based", "details": "in vivo, read-out: CL(app) (converted)"}, "[9]": {"target": "Atypical kinase COQ8A, mitochondrial (Homo sapiens) (UniProt Q8NI60)", "assay": "Binding affinity to wild-type human full length ADCK3 (M280 to Q647 residues) expressed in bacterial expression system assessed as residual binding level at 1 uM by Kinomescan method relative to control", "outline": "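Single-concentration (1 μM) competition-binding screen run by KINOMEscan against a panel of 468 purified kinases and mutants. The read-out is the relative binding activity of the test compound to each kinase.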"}, "[10]": {"system": "eIF-2-alpha kinase GCN2 (Homo sapiens), Q9P2K8 [S808G]", "assay": "Binding affinity to wild-type human partial length GCN2 kinase domain 2 (R585 to T1018 residues) S808G mutant expressed in bacterial expression system assessed as residual binding level at 1 uM by Kinomescan method relative to control"}, "[11]": {"system": "Receptor-type tyrosine-protein kinase FLT3 (Homo sapiens), P36888 [N841I]", "assay": "Binding affinity to human partial length FLT3 N841I mutant (V592 to Y969 residues) expressed in bacterial expression system assessed as residual binding level at 1 uM by Kinomescan method relative to control", "outline": "as §1"}, "[12]": {"target": "MAP kinase-activated protein kinase 2 (Homo sapiens) (UniProt P49137)", "sequence (P49137 whole entry, looked up, the tested form may be a part)": "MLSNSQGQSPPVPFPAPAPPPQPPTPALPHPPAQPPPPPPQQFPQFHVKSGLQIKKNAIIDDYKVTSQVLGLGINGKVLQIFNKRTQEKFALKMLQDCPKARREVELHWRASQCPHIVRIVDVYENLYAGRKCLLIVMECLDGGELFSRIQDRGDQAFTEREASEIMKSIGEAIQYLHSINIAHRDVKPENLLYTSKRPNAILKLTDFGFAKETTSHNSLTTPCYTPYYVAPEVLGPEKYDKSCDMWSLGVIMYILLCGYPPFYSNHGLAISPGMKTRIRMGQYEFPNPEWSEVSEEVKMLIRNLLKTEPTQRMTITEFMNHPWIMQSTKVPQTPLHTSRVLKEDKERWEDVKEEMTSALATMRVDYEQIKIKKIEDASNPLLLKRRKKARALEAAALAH", "assay": "Binding affinity to wild-type human partial length MAPKAPK2 (V48 to D345 residues) expressed in bacterial expression system assessed as residual binding level at 1 uM by Kinomescan method relative to control", "outline": "(§3)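 Kinome-wide competition binding screen against a panel of 468 purified kinases/mutants, with the test compound at a single concentration of 1 μM. Read-out is the relative binding activity of each kinase in the presence of compound.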"}, "[13]": {"target": "Ephrin type-B receptor 2 (Homo sapiens) (UniProt P29323)", "assay": "Binding affinity to wild-type human partial length EPHB2 (I597 to L902 residues) expressed in bacterial expression system assessed as residual binding level at 1 uM by Kinomescan method relative to control"}, "[14]": {"assay": "Apparent clearance in Sprague-Dawley rat at 1 mg/kg, iv", "assay_type": "ADME, organism-based", "details": "in vivo, read-out: CL(app) (converted)"}, "[15]": {"target": "Serine/threonine-protein kinase Nek5 (Homo sapiens) (UniProt Q6P3R8)", "sequence (Q6P3R8 whole entry, the tested form may be a part)": "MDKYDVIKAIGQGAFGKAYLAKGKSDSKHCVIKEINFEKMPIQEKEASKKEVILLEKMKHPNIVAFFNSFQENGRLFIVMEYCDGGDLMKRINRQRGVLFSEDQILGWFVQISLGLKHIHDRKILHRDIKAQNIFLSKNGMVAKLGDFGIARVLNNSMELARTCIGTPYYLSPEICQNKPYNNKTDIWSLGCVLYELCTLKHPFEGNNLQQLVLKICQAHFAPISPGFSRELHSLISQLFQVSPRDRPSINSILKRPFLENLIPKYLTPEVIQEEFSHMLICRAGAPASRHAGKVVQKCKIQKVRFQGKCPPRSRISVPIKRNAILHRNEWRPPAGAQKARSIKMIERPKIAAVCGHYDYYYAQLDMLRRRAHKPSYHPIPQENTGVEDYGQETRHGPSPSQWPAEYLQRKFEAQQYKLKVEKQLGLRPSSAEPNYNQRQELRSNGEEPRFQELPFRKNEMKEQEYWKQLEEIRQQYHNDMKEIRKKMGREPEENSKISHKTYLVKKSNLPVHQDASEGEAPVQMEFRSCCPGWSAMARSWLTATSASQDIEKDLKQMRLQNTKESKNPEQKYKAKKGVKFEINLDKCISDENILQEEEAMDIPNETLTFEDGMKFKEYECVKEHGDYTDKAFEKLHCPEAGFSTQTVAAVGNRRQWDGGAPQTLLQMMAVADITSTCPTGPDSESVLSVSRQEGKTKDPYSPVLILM", "assay": "Binding affinity to wild-type human partial length NEK5 (M1 to M279 residues) expressed in bacterial expression system assessed as residual binding level at 1 uM by Kinomescan method relative to control"}, "[16]": {"target": "Phosphatidylinositol 4,5-bisphosphate 3-kinase catalytic subunit gamma isoform (Homo sapiens) (UniProt P48736)", "assay": "Binding affinity to wild-type human partial length PIK3CG (S144 to A1102 residues) expressed in mammalian expression system assessed as residual binding level at 1 uM by Kinomescan method relative to control"}, "[17]": {"target": "Receptor tyrosine-protein kinase erbB-2 (Homo sapiens) (UniProt P04626)", "assay": "Binding affinity to wild-type human partial length ERBB2 (K646 to V1225 residues) expressed in mammalian expression system assessed as residual binding level at 1 uM by Kinomescan method relative to control"}, "[18]": {"target": "Homeodomain-interacting protein kinase 4 (Homo sapiens) (UniProt Q8NE63)", "sequence (Q8NE63 whole entry, the tested form may be a part)": "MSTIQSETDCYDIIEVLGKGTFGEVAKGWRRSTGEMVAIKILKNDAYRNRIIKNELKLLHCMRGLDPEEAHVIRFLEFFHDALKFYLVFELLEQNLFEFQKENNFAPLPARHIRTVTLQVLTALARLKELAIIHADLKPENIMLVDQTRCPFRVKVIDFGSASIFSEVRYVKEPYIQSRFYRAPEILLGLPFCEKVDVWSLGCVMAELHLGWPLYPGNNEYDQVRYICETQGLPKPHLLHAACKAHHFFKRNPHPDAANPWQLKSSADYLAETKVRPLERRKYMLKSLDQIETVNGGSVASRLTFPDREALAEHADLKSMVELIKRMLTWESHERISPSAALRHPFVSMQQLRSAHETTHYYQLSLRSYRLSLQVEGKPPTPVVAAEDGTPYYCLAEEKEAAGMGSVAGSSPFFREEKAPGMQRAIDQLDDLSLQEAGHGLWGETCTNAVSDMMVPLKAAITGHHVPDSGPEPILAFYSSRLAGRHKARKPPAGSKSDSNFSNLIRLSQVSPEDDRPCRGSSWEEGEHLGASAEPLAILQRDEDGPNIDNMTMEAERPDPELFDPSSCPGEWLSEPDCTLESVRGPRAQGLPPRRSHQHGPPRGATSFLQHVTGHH", "assay": "Binding affinity to wild-type human partial length HIPK4 (M1 to V384 residues) expressed in bacterial expression system assessed as residual binding level at 1 uM by Kinomescan method relative to control", "outline": "as §3"}, "[19]": {"target": "T1, Mast/stem cell growth factor receptor Kit (Homo sapiens, UniProt P10721)", "T1 sequence (P10721 whole entry, the tested form may be a part)": "as the sequence (P10721 whole entry V559D/T670I, the tested form may be a part) above, with D559V, I670T counted along it", "assay": "Inhibition of TEL-fused c-KIT (unknown origin) expressed in mouse BA/F3 cells assessed as growth inhibition after 72 hrs by CellTiter-Glo or CCK-8 assay", "assay_type": "cell-based", "outline": "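Parental BaF3 or IL-3-independent TEL-kinase BaF3 lines, made by retroviral infection and puromycin selection, grown in RPMI 1640 with 10% FBS. Cells seeded at 1–3 × 10^4 cells/mL with serial compound concentrations for 72 h. Viability read by CellTiter-Glo luminescence or CCK-8 absorbance at 450/655 nm and normalised to DMSO. GI50 obtained by triplicate testing with linear regression. Selectivity is the ratio of the two GI50 values.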"}, "[20]": {"target": "Serine/threonine-protein kinase VRK2 (Homo sapiens) (UniProt Q86Y07)", "sequence (Q86Y07 whole entry, the tested form may be a part)": "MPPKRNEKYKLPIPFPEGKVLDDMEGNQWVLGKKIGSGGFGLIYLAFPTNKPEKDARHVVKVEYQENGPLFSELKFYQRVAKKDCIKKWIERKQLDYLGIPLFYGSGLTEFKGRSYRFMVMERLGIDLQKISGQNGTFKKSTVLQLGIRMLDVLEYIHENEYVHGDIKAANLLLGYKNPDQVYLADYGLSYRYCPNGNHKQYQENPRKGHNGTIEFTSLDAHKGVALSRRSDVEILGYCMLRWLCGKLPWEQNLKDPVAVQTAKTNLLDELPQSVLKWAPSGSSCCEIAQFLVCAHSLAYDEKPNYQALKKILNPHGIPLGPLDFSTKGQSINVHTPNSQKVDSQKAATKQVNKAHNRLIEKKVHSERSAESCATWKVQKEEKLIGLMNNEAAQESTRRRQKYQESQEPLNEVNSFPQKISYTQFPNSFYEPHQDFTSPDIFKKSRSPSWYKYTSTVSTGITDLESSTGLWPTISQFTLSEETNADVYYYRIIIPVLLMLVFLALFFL", "assay": "Binding affinity to wild-type human partial length VRK2 (M1 to T336 residues) expressed in mammalian expression system assessed as residual binding level at 1 uM by Kinomescan method relative to control"}, "[21]": {"target": "T1, Mast/stem cell growth factor receptor Kit", "assay": "Binding affinity to wild-type human partial length autoinhibited KIT (Y545 to D952 residues) expressed in mammalian expression system assessed as residual binding level at 1 uM by Kinomescan method relative to control"}}, "note": "The source made the active and inactive calls. The rule behind the calls is not given here."}
{"smiles": "Cc1ccc(NC(=O)c2ccc(CN(CCN(C)C)C(=O)c3cccnc3)cc2)cc1Nc1nccc(-c2cccnc2)n1", "values": [{"measurement": "Activity", "setting": "[1]", "value": 100, "unit": "%"}, {"measurement": "Activity", "setting": "[2]", "value": 76, "unit": "%"}, {"measurement": "Activity", "setting": "[3]", "value": 100, "unit": "%"}, {"measurement": "Activity", "setting": "[4]", "value": 83, "unit": "%"}, {"measurement": "Activity", "setting": "[5]", "value": 100, "unit": "%"}, {"measurement": "Activity", "setting": "[6]", "value": 92, "unit": "%"}, {"measurement": "Activity", "setting": "[7]", "value": "Active"}, {"measurement": "CL/F", "setting": "[8]", "value": 1450, "unit": "mL/min/kg"}, {"measurement": "Activity", "setting": "[9]", "value": 100, "unit": "%"}, {"measurement": "Activity", "setting": "[10]", "value": 71, "unit": "%"}, {"measurement": "Activity", "setting": "[11]", "value": 100, "unit": "%"}, {"measurement": "Activity", "setting": "[12]", "value": 92, "unit": "%"}, {"measurement": "Activity", "setting": "[13]", "value": 100, "unit": "%"}, {"measurement": "clearance", "setting": "[14]", "value": 32.7, "unit": "mL/min/kg"}, {"measurement": "Activity", "setting": "[15]", "value": 99, "unit": "%"}, {"measurement": "Activity", "setting": "[16]", "value": 99, "unit": "%"}, {"measurement": "Activity", "setting": "[17]", "value": 85, "unit": "%"}, {"measurement": "Activity", "setting": "[18]", "value": 74, "unit": "%"}, {"measurement": "GI50", "setting": "[19]", "value": "> 10", "unit": "µM"}, {"measurement": "Activity", "setting": "[20]", "value": 100, "unit": "%"}, {"measurement": "Activity", "setting": "[21]", "value": 100, "unit": "%"}]}
